Results reported in ChEMBL document CHEMBL4033652, “Design, synthesis, and pharmacological evaluation of 4-azolyl-benzamide derivatives as novel GPR52 agonists” (Bioorg Med Chem, 2017).
Values belong to the compound of their own block, whether it stands above or below them. Calls of active or inactive are those of the source. No cut-off for these calls is given here.

What was measured:
[1] = biological target: T1, G-protein coupled receptor 52 (Homo sapiens, UniProt Q9Y2T5); experiment: Agonist activity at human GPR52 expressed in CHO cells assessed as increase in cAMP level after 30 mins by AlphaScreen assay; format: functional, cell-based
T1 sequence (Q9Y2T5 whole entry): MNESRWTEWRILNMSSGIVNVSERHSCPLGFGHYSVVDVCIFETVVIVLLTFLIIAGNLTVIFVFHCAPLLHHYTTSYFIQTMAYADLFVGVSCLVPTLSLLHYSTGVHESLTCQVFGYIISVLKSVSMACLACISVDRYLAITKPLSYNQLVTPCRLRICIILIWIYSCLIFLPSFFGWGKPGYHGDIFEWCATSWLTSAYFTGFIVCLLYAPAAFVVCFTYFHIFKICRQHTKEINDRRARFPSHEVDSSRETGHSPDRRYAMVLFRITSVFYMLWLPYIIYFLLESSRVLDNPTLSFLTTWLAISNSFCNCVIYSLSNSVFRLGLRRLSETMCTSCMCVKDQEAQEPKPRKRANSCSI
Procedure, shortened: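 CHO cells stably expressing human GPR52 (10,000/well) exposed to compound at various concentrations, 30 min, 37°C, in HBSS with 5 mM HEPES pH 7.6, 0.5% BSA, 100 µM IBMX and 100 µM Ro20-1724. AlphaScreen acceptor/donor beads added overnight at room temperature. Response expressed relative to a reference benzofuran agonist (100%). EC50 from mean curves, n = 2–4, 95% CI.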

[2] = biological target: T1, G-protein coupled receptor 52; experiment: Agonist activity at human GPR52 expressed in CHO cells assessed as increase in cAMP level after 30 mins by AlphaScreen assay relative to (N-(2-hydroxyethyl)-3-(2-(3-(trifluoromethyl)benzyl)-1-benzofuran-4-yl)benzamide); format: functional, cell-based
Procedure, shortened: (§1)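 CHO cells stably expressing human GPR52, 10,000 cells per well, exposed to compound 30 min at 37°C in HBSS with 5 mM HEPES pH 7.6, 0.5% BSA, 100 µM IBMX and 100 µM Ro20-1724. cAMP measured by AlphaScreen with acceptor and biotinylated donor beads after overnight room-temperature incubation. Emax set relative to the reference benzofuran benzamide (100%). EC50 taken from mean curves, n = 2–4, with 95% CI.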

[3] = Ratio of AUC (0 to 24 hrs) in ICR mouse brain to plasma at 10 mg/kg, po; format: ADME, organism-based; conditions: brain and plasma, read-out: Ratio AUC
[4] = Oral bioavailability in Sprague-Dawley rat at 1 mg/kg administered as cassette dose by LC-MS/MS analysis; format: ADME, organism-based; conditions: in vivo
Procedure, shortened: (§2)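 Cassette dosing in non-fasted male SD rats (n = 3): i.v. 0.1 mg/kg or p.o. 1 mg/kg. Plasma prepared from blood, deproteinized, centrifuged, supernatant measured by LC/MS/MS. AUC taken over 0–8 h.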

[5] = AUC (0 to 8 hrs) in Sprague-Dawley rat at 1 mg/kg, po administered as cassette dose by LC-MS/MS analysis; format: ADME, organism-based; parameters: time < 8 hr, dose 1 mg/kg, route oral; conditions: in vivo; procedure, shortened: as §2
[6] = Total clearance in Sprague-Dawley rat at 0.1 mg/kg, iv or 1 mg/kg, po administered as cassette dose by LC/MS/MS analysis; format: ADME, organism-based; conditions: in vivo; procedure, shortened: as §2
[7] = Metabolic stability in human liver microsomes at 1 uM after 15 to 30 mins in presence of NADPH by LC/MS/MS analysis; format: ADME, microsome; conditions: read-out: Stability
Procedure, shortened: (§3)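 Human, rat or mouse liver microsomes (0.2 mg/mL protein) incubated with test compound at 1 µmol/L in 50 mmol/L phosphate buffer pH 7.4. Reaction started with an NADPH-generating system, run 15 and 30 min at 37°C, stopped with acetonitrile. Duplicates. Parent compound loss measured by LC/MS/MS.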

[8] = Metabolic stability in rat liver microsomes at 1 uM after 15 to 30 mins in presence of NADPH by LC/MS/MS analysis; format: ADME, microsome; conditions: read-out: Stability; procedure, shortened: as §3
[9] = Metabolic stability in mouse liver microsomes at 1 uM after 15 to 30 mins in presence of NADPH by LC/MS/MS analysis; format: ADME, microsome; conditions: read-out: Stability; procedure, shortened: as §3
[10] = Cmax in ICR mouse plasma at 10 mg/kg, po by LC/MS/MS analysis; format: ADME, organism-based; parameters: dose 10 mg/kg, route oral
Procedure, shortened: (§4)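 Male ICR mice dosed orally at 10 or 30 mg/kg as a suspension in 0.5% methylcellulose. Blood and brain taken at 0.25, 0.5, 1, 2, 4, 8 and 24 h, n = 3 per time point. Plasma separated; brain homogenized in saline. Samples mixed with acetonitrile, centrifuged, supernatant quantified by LC/MS/MS.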

[11] = Cmax in ICR mouse brain at 10 mg/kg, po by LC/MS/MS analysis; format: ADME, organism-based; parameters: dose 10 mg/kg, route oral; procedure, shortened: as §4
[12] = Cmax in ICR mouse plasma at 30 mg/kg, po by LC/MS/MS analysis; format: ADME, organism-based; parameters: dose 30 mg/kg, route oral; procedure, shortened: as §4
[13] = Cmax in ICR mouse brain at 30 mg/kg, po by LC/MS/MS analysis; format: ADME, organism-based; parameters: dose 30 mg/kg, route oral; procedure, shortened: as §4
[14] = Tmax in ICR mouse plasma at 10 mg/kg, po by LC/MS/MS analysis; format: ADME, organism-based; procedure, shortened: as §4
[15] = Tmax in ICR mouse brain at 10 mg/kg, po by LC/MS/MS analysis; format: ADME, organism-based; procedure, shortened: as §4
[16] = Tmax in ICR mouse plasma at 30 mg/kg, po by LC/MS/MS analysis; format: ADME, organism-based; procedure, shortened: as §4
[17] = Tmax in ICR mouse brain at 30 mg/kg, po by LC/MS/MS analysis; format: ADME, organism-based; procedure, shortened: as §4
[18] = AUC (0 to 24 hrs) in ICR mouse plasma at 10 mg/kg, po by LC/MS/MS analysis; format: ADME, organism-based; parameters: time < 24 hr, dose 10 mg/kg, route oral; procedure, shortened: as §4
[19] = test system: Brain; experiment: AUC (0 to 24 hrs) in ICR mouse brain at 10 mg/kg, po by LC/MS/MS analysis; format: ADME, organism-based; parameters: time < 24 hr, dose 10 mg/kg, route oral; conditions: in vivo; procedure, shortened: as §4
[20] = AUC (0 to 24 hrs) in ICR mouse plasma at 30 mg/kg, po by LC/MS/MS analysis; format: ADME, organism-based; parameters: time < 24 hr, dose 30 mg/kg, route oral; procedure, shortened: as §4
[21] = test system: Brain; experiment: AUC (0 to 24 hrs) in ICR mouse brain at 30 mg/kg, po by LC/MS/MS analysis; format: ADME, organism-based; parameters: time < 24 hr, dose 30 mg/kg, route oral; conditions: in vivo; procedure, shortened: as §4
[22] = Ratio of AUC (0 to 24 hrs) in ICR mouse brain to plasma at 30 mg/kg, po; format: ADME, organism-based; conditions: brain and plasma, read-out: Ratio AUC
[23] = MRT in ICR mouse plasma at 10 mg/kg, po by LC/MS/MS analysis; format: ADME, organism-based; procedure, shortened: as §4
[24] = MRT in ICR mouse brain at 10 mg/kg, po by LC/MS/MS analysis; format: ADME, organism-based; procedure, shortened: as §4
[25] = MRT in ICR mouse plasma at 30 mg/kg, po by LC/MS/MS analysis; format: ADME, organism-based; procedure, shortened: as §4
[26] = MRT in ICR mouse brain at 30 mg/kg, po by LC/MS/MS analysis; format: ADME, organism-based; procedure, shortened: as §4
[27] = Protein binding in ICR mouse plasma at 1 uM after 24 hrs by LC/MS/MS based equilibrium dailysis method; format: ADME, cell-free; conditions: read-out: PPB (converted)
Procedure, shortened: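 Plasma from male ICR mice spiked with compound at a final 1 µmol/L. Equilibrium dialysis (MWCO 6–8 kDa) against PBS for 24 h at room temperature. Both sides quantified by LC-MS/MS; bound fraction calculated from the plasma and PBS concentrations.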

[28] = biological target: D(1A) dopamine receptor (Homo sapiens) (UniProt P21728); experiment: Inhibition of dopamine D1 receptor (unknown origin) at 10 uM
D(1A) dopamine receptor (Homo sapiens), sequence (P21728 whole entry): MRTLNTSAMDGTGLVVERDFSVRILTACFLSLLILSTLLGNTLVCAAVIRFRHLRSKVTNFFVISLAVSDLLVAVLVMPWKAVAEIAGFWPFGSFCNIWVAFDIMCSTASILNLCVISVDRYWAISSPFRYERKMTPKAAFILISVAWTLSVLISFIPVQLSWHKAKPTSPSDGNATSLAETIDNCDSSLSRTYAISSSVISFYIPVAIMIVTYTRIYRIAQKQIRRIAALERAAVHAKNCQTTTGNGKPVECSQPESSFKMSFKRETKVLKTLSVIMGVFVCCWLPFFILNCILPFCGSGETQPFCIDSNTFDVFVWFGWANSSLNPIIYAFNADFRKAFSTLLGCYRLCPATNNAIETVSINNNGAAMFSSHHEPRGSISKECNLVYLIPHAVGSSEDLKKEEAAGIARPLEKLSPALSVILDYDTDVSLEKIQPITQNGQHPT

[29] = biological target: dopamine D2L receptor (Homo sapiens, UniProt P14416); experiment: Inhibition of dopamine D2L receptor (unknown origin) at 10 uM
dopamine D2L receptor, sequence (P14416 whole entry): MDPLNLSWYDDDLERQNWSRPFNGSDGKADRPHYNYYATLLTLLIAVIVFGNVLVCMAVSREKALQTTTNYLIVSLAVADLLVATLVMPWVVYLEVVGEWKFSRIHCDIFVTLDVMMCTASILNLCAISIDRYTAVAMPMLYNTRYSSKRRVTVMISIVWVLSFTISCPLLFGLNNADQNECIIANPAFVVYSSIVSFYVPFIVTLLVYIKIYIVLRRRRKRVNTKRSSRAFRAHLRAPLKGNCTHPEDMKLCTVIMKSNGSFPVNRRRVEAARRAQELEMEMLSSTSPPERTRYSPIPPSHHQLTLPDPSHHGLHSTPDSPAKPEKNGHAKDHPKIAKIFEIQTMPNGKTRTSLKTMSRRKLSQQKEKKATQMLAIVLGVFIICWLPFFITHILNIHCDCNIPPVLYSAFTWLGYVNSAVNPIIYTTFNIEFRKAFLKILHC

[30] = biological target: 5-hydroxytryptamine receptor 2A (Homo sapiens) (UniProt P28223); experiment: Inhibition of 5-HT2 receptor (unknown origin) at 10 uM
5-hydroxytryptamine receptor 2A (Homo sapiens), sequence (P28223 whole entry): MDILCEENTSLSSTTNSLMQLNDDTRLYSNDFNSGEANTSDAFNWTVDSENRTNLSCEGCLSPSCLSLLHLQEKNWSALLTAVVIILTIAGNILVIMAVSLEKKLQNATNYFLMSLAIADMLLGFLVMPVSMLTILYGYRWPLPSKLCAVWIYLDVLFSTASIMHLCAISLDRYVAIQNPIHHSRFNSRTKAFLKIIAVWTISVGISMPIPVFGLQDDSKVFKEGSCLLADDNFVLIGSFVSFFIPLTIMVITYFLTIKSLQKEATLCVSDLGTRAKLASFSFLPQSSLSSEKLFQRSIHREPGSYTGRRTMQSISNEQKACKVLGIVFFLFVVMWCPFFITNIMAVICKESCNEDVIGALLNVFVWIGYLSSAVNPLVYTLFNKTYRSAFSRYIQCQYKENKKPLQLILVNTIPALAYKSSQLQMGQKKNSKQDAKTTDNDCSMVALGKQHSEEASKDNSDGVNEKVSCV

[31] = species: Homo sapiens; experiment: Inhibition of AMPA receptor (unknown origin) at 10 uM
[32] = biological target: Glutamate [NMDA] receptor (Homo sapiens) (UniProt Q05586+Q12879+Q13224+O15399+O60391+Q14957+Q8TCU5); experiment: Inhibition of NMDA receptor (unknown origin) at 10 uM
[33] = test system: Mus musculus; experiment: Anti-psychotic activity in ICR mouse assessed as inhibition of methamphetamine-induced hyperlocomotion at 10 mg/kg, po pretreated for 60 mins followed by methamphetamine administration measured after 150 mins; format: functional, organism-based
Procedure, shortened: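 Male ICR mice aged 7–8 weeks, housed singly in activity-monitor cages and habituated 60 min. Compound given p.o. (1–30 mg/kg range tested). Methamphetamine 2 mg/kg s.c. given 60 min later. Activity counts recorded for 150 min after compound dosing. Mean ± SEM, t-test and Williams test.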

[34] = biological target: G-protein coupled receptor 52 (Mus musculus, UniProt P0C5J4); experiment: Agonist activity at mouse GPR52
G-protein coupled receptor 52 (Mus musculus, UniProt P0C5J4), sequence (P0C5J4 whole entry): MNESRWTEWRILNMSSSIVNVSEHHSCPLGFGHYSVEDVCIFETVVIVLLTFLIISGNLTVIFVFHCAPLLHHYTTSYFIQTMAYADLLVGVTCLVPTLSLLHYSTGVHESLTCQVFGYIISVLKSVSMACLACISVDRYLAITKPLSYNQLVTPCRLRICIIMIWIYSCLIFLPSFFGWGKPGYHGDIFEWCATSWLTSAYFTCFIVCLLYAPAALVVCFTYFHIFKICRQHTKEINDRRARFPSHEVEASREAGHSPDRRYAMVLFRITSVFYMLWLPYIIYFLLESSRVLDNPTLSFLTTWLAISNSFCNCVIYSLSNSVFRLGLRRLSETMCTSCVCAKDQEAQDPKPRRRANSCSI

[35] = biological target: G-protein coupled receptor 52 (Mus musculus) (UniProt P0C5J4); experiment: Agonist activity at mouse GPR52 relative to (N-(2-hydroxyethyl)-3-(2-(3-(trifluoromethyl)benzyl)-1-benzofuran-4-yl)benzamide)
G-protein coupled receptor 52 (Mus musculus), sequence (P0C5J4 whole entry): as above

[36] = test system: Mus musculus; experiment: Toxicity in ICR mouse model of methamphetamine-induced hyperlocomotion assessed as cataleptogenic effect at 10 mg/kg, po; format: organism-based; conditions: in vivo
[37] = biological target: T1, G-protein coupled receptor 52; experiment: Agonist activity at human GPR52 expressed in CHO cells assessed as increase in cAMP level at 1 uM after 30 mins by AlphaScreen assay relative to (N-(2-hydroxyethyl)-3-(2-(3-(trifluoromethyl)benzyl)-1-benzofuran-4-yl)benzamide); format: functional, cell-based; procedure, shortened: as §1

SMILES: Cc1nc(Cc2cccc(C(F)(F)F)c2)sc1-c1ccc(C(N)=O)c(F)c1
EC50 [1]: 380 nM | Emax [2]: 84%

SMILES: Cc1cc(-c2sc(Cc3ccccc3Cl)nc2C)ccc1C(N)=O
EC50 [1]: 3900 nM | Emax [2]: 51%

SMILES: Cc1nc(Cc2cccc(C(F)(F)F)c2)sc1-c1ccc(C(N)=O)cc1
EC50 [1]: 220 nM | Emax [2]: 93%

SMILES: Cc1nc(Cc2cccc(C(F)(F)F)c2)sc1-c1ccc(C(N)=O)nc1 [TP-024n]
EC50 [1]: > 1000 nM | Emax [37]: 11%

The remaining compounds from weak to strong by EC50 [1], led by results:

EC50 [1]: 1400 nM | Emax [2]: 87%
SMILES: Cc1cc(C(N)=O)ccc1-c1sc(Cc2cccc(C(F)(F)F)c2)nc1C

EC50 [1]: 690 nM | Emax [2]: 101%
SMILES: Cc1cc(-c2sc(Cc3cccc(N(C)C)c3)nc2C)ccc1C(N)=O

EC50 [1]: 400 nM | Emax [2]: 70%
SMILES: Cc1nc(Cc2cccc(C(F)(F)F)c2)sc1-c1ccc(C(N)=O)cn1

EC50 [1]: 110 nM | Emax [2]: 92%
SMILES: Cc1nc(Cc2cccc(C(F)(F)F)c2)sc1-c1ccc(C(N)=O)c(C(F)(F)F)c1

EC50 [1]: 83 nM | Emax [2]: 84%
SMILES: CCc1cc(-c2sc(Cc3cccc(C(F)(F)F)c3)nc2C)ccc1C(N)=O

Kp [3]: 1.53 | EC50 [1]: 75 nM | Emax [2]: 122% | bioavailability [4]: 53.8% | AUC(0-t) at 8 h [5]: 384 ng·h/mL | clearance [6]: 23.5 mL/min/kg | microsomal CLint at 1 µM [7]: 17 µL/min/mg | microsomal CLint at 1 µM [8]: 9 µL/min/mg | microsomal CLint at 1 µM [9]: 24 µL/min/mg | Cmax [10]: 688 ng/mL | Cmax [11]: 1020 ng/g | Cmax [12]: 1210 ng/mL | Cmax [13]: 2330 ng/g | Tmax [14]: 0.5 h | Tmax [15]: 0.5 h | Tmax [16]: 1 h | Tmax [17]: 1 h | AUC(0-t) at 24 h [18]: 2430 ng·h/mL | AUC [19]: 3.731 µg·h/g | AUC(0-t) at 24 h [20]: 6200 ng·h/mL | AUC [21]: 10.414 µg·h/g | Kp [22]: 1.68 | MRT [23]: 2.29 h | MRT [24]: 2.06 h | MRT [25]: 3.54 h | MRT [26]: 3.25 h | fraction unbound at 24 h, 1 µM [27]: 0.199 | inhibition [28]: < 50% | inhibition at 10 µM [29]: < 50% | inhibition [30]: < 50% | inhibition [31]: < 50% | inhibition [32]: < 50% | EC50 [34]: 71 nM | Emax [35]: 114%
SMILES: Cc1cc(-n2nc(Cc3cc(F)cc(C(F)(F)F)c3)nc2C)ccc1C(N)=O [TP-024]
inhibition [33]: Active | Activity [36]: Non-Toxic
